Experimental data published in ChEMBL document CHEMBL1139364, “Codrugs linking L-dopa and sulfur-containing antioxidants: new pharmacological tools against Parkinson's disease” (J Med Chem, 2009).
Values after ≈ are worked out from the molar mass of the structure shown. Active and inactive are the calls of the source. The rule behind the calls is not given here. Where a SMILES comes first, the peptide text is derived from it. [ ]: non-standard residue; d: D form. Dopa = N[C@@H](Cc1ccc(O)c(O)c1)C(=O)O

Assays:
[1] = Antioxidant activity against lucigenin-induced super oxide radicals by chemiluminescence assay; assay type: functional
Outline: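 Chemiluminescence assay; superoxide anions generated by xanthine/xanthine oxidase system, signal amplified with lucigenin.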

[2] = Stability in human plasma assessed as half life; assay type: ADME, cell-free
Outline: (§1)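 Conversion to L-dopa at 37 °C in rat or human plasma diluted to 80% with isotonic sodium phosphate buffer pH 7.4; residual compound followed over time; pseudo-first-order constants from log residual vs time slope, giving half-life.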

Rattus norvegicus [3] = experiment: Mean residence time in Sprague-Dawley rat assessed as L-dopa level at 0.332 mmol/kg, po; assay type: ADME, organism-based; conditions: in vivo
Outline: (§2)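 Male Sprague–Dawley rats dosed orally at 0.332 mmol/kg; plasma L-dopa followed over time; noncompartmental parameters (Cmax, Tmax, AUC, AUMC, MRT) derived from plasma concentration profiles; data mean ± SE.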

[4] = Stability assessed as half life in hydrochloric acid buffer at pH 1.3; assay type: physicochemical
Outline: (§3)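 Incubation at 37 °C in simulated gastric fluid (pH 1.3) or isotonic sodium phosphate buffer (pH 7.4); loss of parent monitored by HPLC UV-DAD; pseudo-first-order rate constants from slope of log residual compound vs time, giving half-life.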

[5] = Solubility at 50 mg in phosphate buffer at pH 5.0; assay type: physicochemical
Outline: (§4)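 Solubility in water and in buffers at pH 1.3, 5.0 and 7.4 via shake-flask approach; concentration determined by HPLC with UV diode-array detection.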

Rattus norvegicus [6] = experiment: AUC in Sprague-Dawley rat assessed as L-dopa level at 0.332 mmol/kg, po; assay type: ADME, organism-based, Plasma; conditions: in vivo; outline: as §2
[7] = Antioxidant activity against luminol-induced peroxide radicals by chemiluminescence assay; assay type: functional
Outline: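 Chemiluminescence assay with luminol used to measure hydrogen peroxide level.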

[8] = Solubility at 50 mg in phosphate buffer at pH 1.3; assay type: physicochemical; outline: as §4
[9] = Stability in rat plasma assessed as half life; assay type: ADME, cell-free; outline: as §1
[10] = Solubility at 50 mg in phosphate buffer at pH 7.4; assay type: physicochemical; outline: as §4
[11] = Partition coefficient, log K pf the compound; assay type: physicochemical; conditions: octanol/water
Outline: (§5)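 Partition between n-octanol and phosphate buffer pH 7.4 by saturated shake-flask method; compound concentration in phases measured by HPLC with UV diode-array detection.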

Rattus norvegicus [12] = experiment: Tmax in Sprague-Dawley rat assessed as L-dopa level at 0.332 mmol/kg, po; assay type: ADME, organism-based; conditions: in vivo; outline: as §2
Rattus norvegicus [13] = experiment: Effect on behavioral changes in po dosed Wistar rat assessed as decrease in grooming activity after 1.5 hrs by open-field studies compared to L-dopa
[14] = Stability assessed as half life in isotonic sodium phosphate buffer at pH 7.4; assay type: physicochemical; outline: as §3
Rattus norvegicus [15] = experiment: Effect on behavioral changes in po dosed Wistar rat assessed as decrease in spontaneous locomotory activity after 1.5 hrs by open-field studies compared to L-dopa
Rattus norvegicus [16] = experiment: AUMC in Sprague-Dawley rat assessed as L-dopa level at 0.332 mmol/kg, po; assay type: ADME, organism-based; conditions: in vivo; outline: as §2
Rattus norvegicus [17] = experiment: Cmax in Sprague-Dawley rat assessed as L-dopa level at 0.332 mmol/kg, po; assay type: ADME, organism-based; set-up: dose 0.332 mmol/kg, route oral; conditions: in vivo; outline: as §2
[18] = Solubility in water; assay type: physicochemical; outline: as §4
Rattus norvegicus [19] = experiment: Effect on behavioral changes in icv dosed Wistar rat assessed as decrease in rearing episodes after 1.5 hrs by open-field studies compared to L-dopa; assay type: functional, organism-based
Rattus norvegicus [20] = experiment: Effect on behavioral changes in icv dosed Wistar rat assessed as increase in grooming activity after 3 days by open-field studies; assay type: functional, organism-based
Rattus norvegicus [21] = experiment: Antiparkinson activity in po dosed rat striatum assessed as L-dopa levels per mg of tissue after 6 hrs
Rattus norvegicus [22] = experiment: Effect on behavioral changes in icv dosed Wistar rat assessed as increase in spontaneous locomotory activity after 3 days by open-field studies; assay type: functional, organism-based
Rattus norvegicus [23] = experiment: Effect on behavioral changes in icv dosed Wistar rat assessed as increase in rearing episodes after 3 days by open-field studies; assay type: functional, organism-based
[24] = Lipophilicity, log P pf the compound at pH 7.4 by saturated shake-flask method; assay type: physicochemical; conditions: buffer; outline: as §5
Rattus norvegicus [25] = experiment: Antiparkinson activity in Wistar rat striatum assessed as dopamine levels per mg of tissue at 1 umol/kg, icv after 1 week; assay type: functional
Outline: (§6)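 Rats dosed icv for 1 week at 1 µmol/kg; striatal L-dopa and dopamine quantified by HPLC with electrochemical detection; three experiments, mean with standard error.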

Rattus norvegicus [26] = experiment: Effect on behavioral changes in icv dosed Wistar rat assessed as anxiety-like behavior by open-field studies; assay type: functional, organism-based
Rattus norvegicus [27] = experiment: Antiparkinson activity in Wistar rat striatum assessed as L-dopa levels per mg of tissue at 1 umol/kg, icv after 1 week; assay type: functional; outline: as §6
Rattus norvegicus [28] = experiment: Sedative activity in icv dosed Wistar rat assessed as reduction of explorative activity; assay type: functional, organism-based
[29] = Plasma concentration in Sprague-Dawley rat after 8 hrs; assay type: ADME, organism-based
Outline: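 Male Sprague–Dawley rats given 0.332 mmol/kg orally; plasma L-dopa measured over time, including at 8 h; mean ± SE.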

Compound | half-life [2] [h] | MRT (Rattus norvegicus [3]) [h] | half-life [4] [h] | solubility [5] [µg/mL] | AUC (Rattus norvegicus [6]) [ug/hr.ml] | solubility [8] [µg/mL] | half-life [9] [h] | solubility [10] [µg/mL] | log K [11] | Tmax (Rattus norvegicus [12]) [h] | half-life [14] [h] | AUMC (Rattus norvegicus [16]) [ug/ml.hr'2] | Cmax (Rattus norvegicus [17]) [ng/mL] | solubility [18] [µg/mL] | Activity [1] | Activity [7] | Activity (Rattus norvegicus [13]) | Activity (Rattus norvegicus [15]) | Activity (Rattus norvegicus [19]) | Activity (Rattus norvegicus [26]) | further results
COC(=O)[C@H](CCSC)NC(=O)[C@H](Cc1ccc(O)c(O)c1)NC(C)=O (Ac-[Dopa]-Met-OMe) | 4.39 | 6.96 | 292 | 247 (≈ 642 µM) | 984.01 | 256 (≈ 665 µM) | 1.55 | 101 (≈ 262 µM) | -0.25 | 2.25 | 26.9 | 6844.84 | 51070 | 103 (≈ 268 µM) | Active | Active | Active | Active | Active | Active | Activity (Rattus norvegicus [20]): Active; Activity (Rattus norvegicus [21]): 8 pmol/mg; Activity (Rattus norvegicus [22]): Active; Activity (Rattus norvegicus [23]): Active; logD [24]: -0.19; Activity (Rattus norvegicus [25]): 0.22 pmol/mg; Activity (Rattus norvegicus [27]): 2.13 pmol/mg; Activity (Rattus norvegicus [28]): Active
COC(=O)[C@H](Cc1ccc(O)c(O)c1)NC(=O)[C@H](CS)NC(=O)C(C)(C)S | 1.5 | 8.22 | 292 | 3.82 (≈ 9.17 µM) | 493.29 | 7.07 (≈ 17 µM) | 1.16 | 13.5 (≈ 32.3 µM) | 0.2 | 6.04 | 21.3 | 4056.32 | 17410 | 14.3 (≈ 34.4 µM) | Active | Active | Active | Active | Active | Active | logD [24]: 0.92
COC(=O)[C@H](Cc1ccc(O)c(O)c1)NC(=O)[C@H](CS)NC(=O)[C@@H](CS)NC(C)=O | 3.39 | 8.35 | 293 | 15.1 (≈ 32.7 µM) | 432.2 | 20 (≈ 43.5 µM) | 0.93 | 9.08 (≈ 19.8 µM) | -0.11 | 1.55 | 48.5 | 3608.38 | 16310 | 15 (≈ 32.6 µM) | Active | Active | Active | Active | Active | Active | logD [24]: -0.14

Continued, in another order:

half-life [2] [h] | MRT (Rattus norvegicus [3]) [h] | half-life [4] [h] | solubility [5] [µg/mL] | AUC (Rattus norvegicus [6]) [ug/hr.ml] | solubility [8] [µg/mL] | half-life [9] [h] | solubility [10] [µg/mL] | log K [11] | Tmax (Rattus norvegicus [12]) [h] | half-life [14] [h] | AUMC (Rattus norvegicus [16]) [ug/ml.hr'2] | Cmax (Rattus norvegicus [17]) [ng/mL] | solubility [18] [µg/mL] | Compound | Activity [1] | Activity [7] | Activity (Rattus norvegicus [13]) | Activity (Rattus norvegicus [15]) | Activity (Rattus norvegicus [19]) | Activity (Rattus norvegicus [26]) | further results
1.16 | 9.34 | 301 | 228 (≈ 639 µM) | 179.06 | 208 (≈ 584 µM) | 0.78 | 201 (≈ 563 µM) | -0.3 | 4.05 | 46.2 | 1673.2 | 6910 | 210 (≈ 590 µM) | COC(=O)[C@H](Cc1ccc(O)c(O)c1)NC(=O)[C@H](CS)NC(C)=O (Ac-Cys-[Dopa]-OMe) | Active | Active | Active | Active | Active | – | –
5.25 | 7.58 | 296 | 237 (≈ 618 µM) | 1624.91 | 154 (≈ 401 µM) | 1.92 | 174 (≈ 453 µM) | -0.22 | 4.22 | 30.2 | 12319.3 | 62870 | 101 (≈ 262 µM) | COC(=O)[C@H](Cc1ccc(O)c(O)c1)NC(=O)[C@H](CCSC)NC(C)=O (Ac-Met-[Dopa]-OMe) | Active | Active | Active | Active | Active | Active | Activity (Rattus norvegicus [20]): Active; Activity (Rattus norvegicus [21]): 18 pmol/mg; Activity (Rattus norvegicus [22]): Active; Activity (Rattus norvegicus [23]): Active; logD [24]: 0.38; Activity (Rattus norvegicus [25]): 0.09 pmol/mg; concentration at 8 h [29]: 53000 ng/mL; Activity (Rattus norvegicus [27]): 4.03 pmol/mg; Activity (Rattus norvegicus [28]): Active
– | 8.95 | – | – | 117.73 | – | – | – | – | 1.03 | – | 1053.92 | 5630 | – | N[C@@H](Cc1ccc(O)c(O)c1)C(=O)O [LEVODOPA] | – | – | – | – | – | – | Activity (Rattus norvegicus [25]): 0.07 pmol/mg; Activity (Rattus norvegicus [27]): 3.36 pmol/mg
1.09 | 9.52 | 291 | 152 (≈ 426 µM) | 110.62 | 147 (≈ 414 µM) | 0.61 | 159 (≈ 447 µM) | -0.26 | 4.11 | 48 | 1053.36 | 6190 | 154 (≈ 431 µM) | COC(=O)[C@H](CS)NC(=O)[C@H](Cc1ccc(O)c(O)c1)NC(C)=O (Ac-[Dopa]-Cys-OMe) | Active | Active | Active | Active | Active | Active | –
